Eight molecules from ChEMBL document CHEMBL3132745, “Synthesis and Antimicrobial Activities of His(2-aryl)-Arg and Trp-His(2-aryl) Classes of Dipeptidomimetics” (Medchemcomm, 2014) can be followed below.

Broadly, the IC50 is the midpoint of a concentration-inhibition curve. Broadly, the MIC is the lowest concentration found to suppress growth.

In brackets after ≈: the same amount, converted by molar mass. Activity calls are given as the source filed them. How the calls were made is not given here. Residues, ends and D or L forms follow the SMILES beside them. *: point of attachment. Boc = CC(C)(C)OC(=O)*

Data set [1] has as its system SK-OV-3. The experiment in a line: Cytotoxicity against human SKOV3 cells assessed as cell viability after 48 hrs by neutral red uptake assay. The data set is classed as cell-based. As to conditions: sk-ov-3, 48 h. The gist of the method: (§1)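 Neutral red uptake assay on human cancer lines (SK-MEL, KB, BT-549, SK-OV-3) and noncancerous mammalian cells (VERO, LLC-PK1). Highest tested concentration was 10 µg/mL.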

The subject of data set [2] is Candida albicans. In words: Antifungal activity against Candida albicans assessed as growth inhibition. The data set is classed as functional, organism-based.
The test system of data set [3] is Nakaseomyces glabratus. In words: Antifungal activity against Candida glabrata assessed as growth inhibition. The data set is classed as functional, organism-based.
Data set [4] concerns BT-549. In words: Cytotoxicity against human BT549 cells assessed as cell viability after 48 hrs by neutral red uptake assay. The data set is classed as cell-based. Conditions: bt-549, 48 h. The method in brief: as §1
Data set [5] deals with Escherichia coli. In words: Antibacterial activity against Escherichia coli ATCC 35218 assessed as growth inhibition after 16-20 hrs by CLSI method. The data set is classed as functional, organism-based.
The test system of data set [6] is KB. In words: Cytotoxicity against human KB cells assessed as cell viability after 48 hrs by neutral red uptake assay. Format: cell-based. The gist of the method:
as §1

In data set [7] the test system is LLC-PK1. In words: Cytotoxicity against pig LLC-PK1 cells assessed as cell viability after 48 hrs by neutral red uptake assay. Format: cell-based, Sus scrofa. As to conditions: llc-pk1, 48 h. The gist of the method: as §1
The subject of data set [8] is Vero. In words: Cytotoxicity against african green monkey Vero cells assessed as cell viability after 48 hrs by neutral red uptake assay. Format: cell-based. As to conditions: chlorocebus sabaeus. The method in brief:
as §1

The subject of data set [9] is Pichia kudriavzevii. In words: Antifungal activity against Candida krusei assessed as growth inhibition. The data set is classed as functional, organism-based.
For data set [10], the system named is SK-MEL. In words: Cytotoxicity against human SK-MEL cells assessed as cell viability after 48 hrs by neutral red uptake assay. Format: cell-based. The gist of the method: as §1
In data set [11] the test system is Cryptococcus neoformans. In words: Antifungal activity against Cryptococcus neoformans ATCC 90113 assessed as growth inhibition after 70-74 hrs by CLSI method. The data set is classed as functional, organism-based.
The test system of data set [12] is Aspergillus fumigatus. The experiment in a line: Antifungal activity against Aspergillus fumigatus assessed as growth inhibition. Format: functional, organism-based.
The mark [13] stands for this setting: Cryptococcus neoformans, ATCC 90113, read-out: IC50.

On to `COc1ccc(-c2nc(C[C@H](N)C(=O)N[C@@H](CCCNC(=N)N)C(=O)NCc3ccccc3)c[nH]2)cc1`, for which the Activity in data set [1], in [4], in [6], in data set [7], in data set [8] and in data set [10] was > 10 µg/mL each time. Further, the “growth inhibition (GI)” value in data set [2], in [3], in [5], in [9] and in [12] was “inactive” each time. In data set [11], the IC50 entry is “Not Active”. In addition, the MFC entry in [11] was “inactive”. For the same molecule, the MIC entry in data set [11] is “inactive”.
Regarding `COC(=O)[C@H](Cc1c[nH]c(-c2ccc(C(C)(C)C)cc2)n1)NC(=O)[C@@H](N)Cc1c[nH]c2ccccc12`, the Activity in data set [1], in data set [4], in [6], in data set [7], in data set [8] and in data set [10] was > 10 µg/mL in each case. Besides, the “growth inhibition (GI)” value in data set [2], in data set [3], in data set [5], in [9] and in [12] was “inactive” in each case. The MFC result in data set [11] is “inactive”. The MIC result in data set [11] is “inactive”. Also, the IC50 in data set [11] (setting [13]) was determined as 18.8 µg/mL (≈ 38.6 µM).
Turning to `COC(=O)[C@H](CCCNC(=N)N)NC(=O)[C@@H](N)Cc1c[nH]c(-c2ccc(OC)cc2)n1`, the Activity in data set [1], in data set [4], in data set [6], in data set [7], in data set [8] and in [10] was > 10 µg/mL in each case. Also, the “growth inhibition (GI)” value in [2], in data set [3], in [5], in [9] and in data set [12] was “inactive” throughout. The IC50 result in data set [11] is reported as “Not Active”. In addition, in [11], the MFC result was “inactive”. Besides, the MIC entry in data set [11] is “inactive”.
`COC(=O)[C@H](Cc1c[nH]c(-c2ccc(OC)cc2)n1)NC(=O)[C@@H](N)Cc1c[nH]c2ccccc12`: the Activity in data set [1], in data set [4], in data set [6], in data set [7], in data set [8] and in [10] was > 10 µg/mL in each case. Also, the “growth inhibition (GI)” value in data set [2], in [3], in [5], in data set [9] and in data set [12] was “inactive” each time. The IC50 entry in data set [11] is recorded as “Not Active”. The MFC result in [11] is “inactive”. Further, the MIC result in [11] was “inactive”.
Take `COC(=O)[C@H](CCCNC(=N)N)NC(=O)[C@H](Cc1c[nH]c(-c2ccc(C)cc2)n1)NC(=O)OC(C)(C)C`: the Activity in [1], in data set [4], in data set [6], in data set [7], in data set [8] and in data set [10] was > 10 µg/mL throughout. Also, the “growth inhibition (GI)” value in data set [2], in data set [3], in data set [5], in data set [9] and in [12] was “inactive” throughout. The MFC result in data set [11] was “inactive”. The MIC result in [11] was “inactive”. Moreover, the IC50 in data set [11] (setting [13]) turned out to be 16.9 µg/mL (≈ 32.9 µM).
In the case of `COC(=O)[C@H](Cc1c[nH]cn1)NC(=O)[C@H](Cc1c[nH]c2ccccc12)NC(=O)OC(C)(C)C` (Boc-Trp-His-OMe), the Activity in data set [1], in [4], in data set [6], in [7], in data set [8] and in data set [10] was > 10 µg/mL throughout. Further, the “growth inhibition (GI)” value in [2], in data set [3], in data set [5], in data set [9] and in [12] was “inactive” each time. The IC50 entry in data set [11] is recorded as “Not Active”. Further, the MFC entry in data set [11] is “inactive”. For the same molecule, the MIC entry in data set [11] is “inactive”.
`COC(=O)[C@H](CCCNC(=N)N)NC(=O)[C@H](Cc1c[nH]c(-c2ccc(C(C)(C)C)cc2)n1)NC(=O)OC(C)(C)C`: the Activity in [1], in data set [4], in [6], in data set [7], in [8] and in [10] was > 10 µg/mL in each case. Moreover, the “growth inhibition (GI)” value in data set [2], in data set [3], in data set [5], in data set [9] and in [12] was “inactive” throughout. In addition, the IC50 entry in data set [11] is “Not Active”. In addition, the MFC result in data set [11] was “inactive”. Besides, the MIC result in [11] is “inactive”.
Regarding `COc1ccc(-c2nc(C[C@H](NC(=O)[C@@H](N)Cc3c[nH]c4ccccc34)C(=O)NCc3ccccc3)c[nH]2)cc1`, the Activity in [1], in data set [4], in data set [6], in data set [7], in data set [8] and in [10] was > 10 µg/mL in each case. The “growth inhibition (GI)” value in data set [2], in data set [3], in data set [5], in data set [9] and in [12] was “inactive” throughout. In [11], the MFC result was “inactive”. Also, the minimal inhibitory concentration (MIC) in [11] (Cryptococcus neoformans, ATCC 90113) is 10 µg/mL (≈ 18.6 µM). The 50% inhibitory concentration (IC50) in [11] (setting [13]) was 10.8 µg/mL (≈ 20.2 µM).
